# Assay results collected from several papers.
# Each line is one published result; the experiments were not run side by side.
# Target: Myosin light chain kinase 2, skeletal/cardiac muscle (MYLK2, Homo sapiens, UniProt Q9H1R3)
SMILES,observed,mode,method,tested at,endpoint,result
Cc1nn(C)cc1-c1nc2c(N3CCN(Cc4ccc(Cl)cc4)CC3)c(Cl)cnc2[nH]1,binding,,competition with immobilised ligand,1 µM,remaining binding,61%
Cn1cncc1[C@@](O)(COc1ccc(C#N)cc1-c1ccc(OC(F)(F)F)cc1)c1ccc(C#N)cc1,cell-free assay,,competition with immobilised ligand,1 µM,remaining binding,100%
Cn1cc(-c2cccc(N3CCc4c(sc5c4CC(C)(C)C5)C3=O)c2CO)cc(Nc2ccncn2)c1=O,enzyme activity,inhibitor,,1 µM,inhibition,14%
CC(C)(C)c1cc(C=C(C#N)C#N)cc(Br)c1O,enzyme activity,inhibitor,,0.5 µM,remaining activity,99.3%
COc1cc(Nc2ncc(F)c(Nc3ccc4c(n3)NC(=O)C(C)(C)O4)n2)cc(OC)c1OC,binding,,competition with immobilised ligand,10 µM,inhibition,58%
Nc1ncc(-c2nc(N3CCOCC3)nc(N3CCOCC3)n2)c(C(F)F)n1,binding,,competition with immobilised ligand,10 µM,remaining binding,92%
Cn1cc(-c2cc(F)cc(N3CCn4c(cc5c4CCCC5)C3=O)c2CO)cc(Nc2ccc(N3CCN(C4COC4)CC3)cn2)c1=O,enzyme activity,inhibitor,,0.1 µM,inhibition,17%
O=c1[nH]c2ccccc2n1C1CCN(Cc2ccc(-c3[nH]c4cc5ncnc5cc4nc3-c3ccccc3)cc2)CC1,cell-free assay,,,0.5 µM,remaining signal,103%
COc1ncccc1-c1cnn2ccc(N3CCN(C(=O)OC(C)C)CC3)nc12,binding,,competition with immobilised ligand,1 µM,remaining binding,89%
